In ChEMBL document CHEMBL2321702, “Synthesis and antimalarial efficacy of two-carbon-linked, artemisinin-derived trioxane dimers in combination with known antimalarial drugs” (J Med Chem, 2013):

Columns and labels:
Plasmodium berghei [1] = test: Antimalarial activity against Plasmodium berghei ANKA infected in C57BL/6J mouse assessed as suppression of blood parasitemia level at 6 mg/kg, po measured on day 3 relative to vehicle-treated control in presence of mef-HCl; type: functional
Method in brief: (§1)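 Male C57BL/6J mice (5 weeks old, about 20 g; four per group) were infected with P. berghei ANKA (2×10^7 parasitized erythrocytes). After 24 h, each received a single 200 μL oral gavage of trioxane 6 mg/kg plus mefloquine hydrochloride 18 mg/kg in 7:3 Tween:EtOH diluted with water. Blood parasitemia was read on day 3, and survival was followed to day 60 against untreated mice.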

Plasmodium berghei [2] = test: Antimalarial activity against Plasmodium berghei ANKA infected in C57BL/6J mouse assessed as average survival time at 6 mg/kg, po in presence of Mef-HCl (reference value: 7.3 days); type: functional; method in brief: as §1
Plasmodium berghei [3] = test: Antimalarial activity against Plasmodium berghei ANKA infected in C57BL/6J mouse assessed as suppression of blood parasitemia level at 150 mg/kg, po measured on day 3 relative to vehicle-treated control; type: functional
Method in brief: (§2)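 Single-dose oral monotherapy without adjuvant, at 120 or 150 mg/kg, given by gavage 24 h after infecting male C57BL/6J mice (four per group) with 2×10^7 P. berghei ANKA-parasitized erythrocytes. Blood parasitemia was measured on day 3 relative to vehicle controls. Survival was recorded over a 60-day study.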

Plasmodium berghei [4] = test: Antimalarial activity against Plasmodium berghei ANKA infected in C57BL/6J mouse assessed as average survival time at 6 mg/kg, po in presence of mefloquine (reference value: 8.8 days); type: functional; method in brief: as §1
Plasmodium berghei [5] = test: Antimalarial activity against Plasmodium berghei ANKA infected in C57BL/6J mouse assessed as average survival time at 150 mg/kg, po (reference value: 8.8 days); type: functional; method in brief: as §2
Plasmodium berghei [6] = test: Antimalarial activity against Plasmodium berghei ANKA infected in C57BL/6J mouse assessed as suppression of blood parasitemia level at 6 mg/kg, po measured on day 3 relative to vehicle-treated control in presence of mefloquine; type: functional; method in brief: as §1
Plasmodium berghei [7] = test: Antimalarial activity against Plasmodium berghei ANKA infected in C57BL/6J mouse assessed as average survival time at 6 mg/kg, po in presence of lumefantrine (reference value: 8.8 days); type: functional
Method in brief: (§3)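 P. berghei ANKA infection (2×10^7 parasitized erythrocytes) in male C57BL/6J mice, four per group. A single oral dose was given 24 h post-infection: trioxane 6 mg/kg plus lumefantrine 18 mg/kg. Day-3 blood parasitemia was compared with vehicle mice, and survival was tracked up to 60 days.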

Mus musculus = test: Toxicity in po dosed C57BL/6J mouse infected with Plasmodium berghei ANKA assessed as average body weight gain measured on day 3 (reference value: 7.7 g); type: organism-based; conditions: in vivo
Plasmodium berghei [8] = test: Antimalarial activity against Plasmodium berghei ANKA infected in C57BL/6J mouse assessed as suppression of blood parasitemia level at 6 mg/kg, po measured on day 3 relative to vehicle-treated control in presence of lumefantrine; type: functional; method in brief: as §3
Plasmodium berghei [9] = test: Antimalarial activity against Plasmodium berghei ANKA infected in C57BL/6J mouse assessed as average survival time at 120 mg/kg, po (reference value: 7.3 days); type: functional; method in brief: as §2
Plasmodium berghei [10] = test: Antimalarial activity against Plasmodium berghei ANKA infected in C57BL/6J mouse assessed as suppression of blood parasitemia level at 120 mg/kg, po measured on day 3 relative to vehicle-treated control; type: functional; method in brief: as §2

| Compound | Activity (Plasmodium berghei [1]) [%] | MST (Plasmodium berghei [2]) [days] | MST (Plasmodium berghei [4]) [days] | Activity (Plasmodium berghei [6]) [%] | MST (Plasmodium berghei [7]) [days] | Activity (Plasmodium berghei [8]) [%] | also measured |
| --- | --- | --- | --- | --- | --- | --- | --- |
| CCOP(=O)(OCC)O/N=C(/C[C@H]1O[C@@H]2O[C@@]3(C)CC[C@H]4[C@H](C)CC[C@@H]([C@H]1C)[C@@]24OO3)[C@H]1O[C@@H]2O[C@@]3(C)CC[C@H]4[C@H](C)CC[C@@H]([C@H]1C)[C@@]24OO3 | >99.9 | 21.5 |  |  |  |  |  |
| CC(=O)O/N=C(/C[C@H]1O[C@@H]2O[C@@]3(C)CC[C@H]4[C@H](C)CC[C@@H]([C@H]1C)[C@@]24OO3)[C@H]1O[C@@H]2O[C@@]3(C)CC[C@H]4[C@H](C)CC[C@@H]([C@H]1C)[C@@]24OO3 | >99.9 |  |  |  |  |  |  |
| CO/N=C(/C[C@H]1O[C@@H]2O[C@@]3(C)CC[C@H]4[C@H](C)CC[C@@H]([C@H]1C)[C@@]24OO3)[C@H]1O[C@@H]2O[C@@]3(C)CC[C@H]4[C@H](C)CC[C@@H]([C@H]1C)[C@@]24OO3 | >99.9 | 60 | 49 | >99.9 | 26.3 | >99.9 | Activity (Plasmodium berghei [3]): 98%; MST (Plasmodium berghei [5]): 8.3 days; Activity (Mus musculus): 10.7 g |
| C=CCO/N=C(/C[C@H]1O[C@@H]2O[C@@]3(C)CC[C@H]4[C@H](C)CC[C@@H]([C@H]1C)[C@@]24OO3)[C@H]1O[C@@H]2O[C@@]3(C)CC[C@H]4[C@H](C)CC[C@@H]([C@H]1C)[C@@]24OO3 | >99.9 | 40.3 | 49 | >99.9 | 41.3 | >99.9 | Activity (Plasmodium berghei [3]): >99%; MST (Plasmodium berghei [5]): 46.8 days; MST (Plasmodium berghei [9]): 40.3 days; Activity (Plasmodium berghei [10]): >99.9% |
| CO/N=C(\C[C@H]1O[C@@H]2O[C@@]3(C)CC[C@H]4[C@H](C)CC[C@@H]([C@H]1C)[C@@]24OO3)[C@H]1O[C@@H]2O[C@@]3(C)CC[C@H]4[C@H](C)CC[C@@H]([C@H]1C)[C@@]24OO3 |  |  | 37 | >99.9 |  |  |  |
| C[C@H]1[C@@H](C(=O)C[C@H]2O[C@@H]3O[C@@]4(C)CC[C@H]5[C@H](C)CC[C@@H]([C@H]2C)[C@@]35OO4)O[C@@H]2O[C@@]3(C)CC[C@H]4[C@H](C)CC[C@@H]1[C@@]24OO3 | >99.9 |  |  |  |  |  |  |
| COP(=O)(OC)O/N=C(/C[C@H]1O[C@@H]2O[C@@]3(C)CC[C@H]4[C@H](C)CC[C@@H]([C@H]1C)[C@@]24OO3)[C@H]1O[C@@H]2O[C@@]3(C)CC[C@H]4[C@H](C)CC[C@@H]([C@H]1C)[C@@]24OO3 | >99.9 | 56 |  |  |  |  |  |
| C[C@H]1[C@@H](/C(C[C@H]2O[C@@H]3O[C@@]4(C)CC[C@H]5[C@H](C)CC[C@@H]([C@H]2C)[C@@]35OO4)=N\OC(=O)N(C)C)O[C@@H]2O[C@@]3(C)CC[C@H]4[C@H](C)CC[C@@H]1[C@@]24OO3 | >99.9 |  |  |  |  |  |  |
| C[C@H]1[C@@H](/C(C[C@H]2O[C@@H]3O[C@@]4(C)CC[C@H]5[C@H](C)CC[C@@H]([C@H]2C)[C@@]35OO4)=N\OC(C)(C)C)O[C@@H]2O[C@@]3(C)CC[C@H]4[C@H](C)CC[C@@H]1[C@@]24OO3 |  |  |  | >99.9 |  |  |  |
| CO[C@H]1O[C@@H]2O[C@@]3(C)CC[C@H]4[C@H](C)CC[C@@H]([C@H]1C)[C@@]24OO3 [ARTEMETHER] | >99.9 | 40 |  | >99.9 | 19 | >99.9 |  |
| C[C@H]1[C@@H](/C(C[C@H]2O[C@@H]3O[C@@]4(C)CC[C@H]5[C@H](C)CC[C@@H]([C@H]2C)[C@@]35OO4)=N\OCC2CC2)O[C@@H]2O[C@@]3(C)CC[C@H]4[C@H](C)CC[C@@H]1[C@@]24OO3 |  |  | 41 | >99.9 |  |  |  |
| C[C@H]1[C@@H](/C(C[C@H]2O[C@@H]3O[C@@]4(C)CC[C@H]5[C@H](C)CC[C@@H]([C@H]2C)[C@@]35OO4)=N\O)O[C@@H]2O[C@@]3(C)CC[C@H]4[C@H](C)CC[C@@H]1[C@@]24OO3 | >99.9 | 52.5 |  |  |  |  |  |
| C#CCO/N=C(/C[C@H]1O[C@@H]2O[C@@]3(C)CC[C@H]4[C@H](C)CC[C@@H]([C@H]1C)[C@@]24OO3)[C@H]1O[C@@H]2O[C@@]3(C)CC[C@H]4[C@H](C)CC[C@@H]([C@H]1C)[C@@]24OO3 | >99.9 | 60 |  | >99.9 | 60 | >99.9 | Activity (Plasmodium berghei [3]): >99.9%; MST (Plasmodium berghei [5]): 46.8 days; Activity (Mus musculus): 12 g |
